Reference: paper PMC5028280 (Neuropharmacology, 2016)
Read-outs that look alike come from different tables or passages of the source.

Key:
male C57/Bl6J mice [1] = test: Drug discrimination, mice trained to discriminate 0.3 mg/kg JWH-018 from vehicle; assay type: in vivo, mouse; conditions: for Response rates compared to vehicle: 1 mg/kg JWH-018, 10 mg/kg THC, JWH-073 across the dose range tested; for Fold less potent than JWH-018 in JWH-018 discrimination: from ED50 values; for ED50 for substitution for the 0.3 mg/kg JWH-018 training dose / Substitution for the 0.3 mg/kg JWH-018 training dose: i.p.; for ED50 for substitution for the 0.3 mg/kg JWH-018 training dose: 30 min before session; for Substitution for the 0.3 mg/kg JWH-018 training dose: percentage of responses on JWH-018-associated lever
5-HT2B [2] = molecular target: T1, 5-HT2B (Homo sapiens, UniProt P41595); test: 5-HT2B antagonism functional assay; assay type: cell-based
T1 sequence (P41595 whole entry): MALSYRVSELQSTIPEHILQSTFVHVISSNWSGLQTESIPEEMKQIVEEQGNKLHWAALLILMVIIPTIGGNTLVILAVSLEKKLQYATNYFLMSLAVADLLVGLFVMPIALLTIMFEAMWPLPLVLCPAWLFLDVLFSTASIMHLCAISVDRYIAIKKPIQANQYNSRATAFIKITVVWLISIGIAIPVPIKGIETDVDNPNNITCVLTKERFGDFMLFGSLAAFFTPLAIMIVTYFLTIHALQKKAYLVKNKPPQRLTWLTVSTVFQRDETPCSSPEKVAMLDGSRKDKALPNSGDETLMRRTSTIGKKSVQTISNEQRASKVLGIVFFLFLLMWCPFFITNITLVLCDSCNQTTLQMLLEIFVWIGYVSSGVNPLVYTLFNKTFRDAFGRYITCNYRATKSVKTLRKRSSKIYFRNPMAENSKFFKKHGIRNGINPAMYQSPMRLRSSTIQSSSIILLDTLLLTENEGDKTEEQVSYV

hERG = hERG (Homo sapiens, UniProt Q12809); test: hERG channel assay; assay type: cell-based
Chain of hERG (Q12809 whole entry, the tested form may be a part): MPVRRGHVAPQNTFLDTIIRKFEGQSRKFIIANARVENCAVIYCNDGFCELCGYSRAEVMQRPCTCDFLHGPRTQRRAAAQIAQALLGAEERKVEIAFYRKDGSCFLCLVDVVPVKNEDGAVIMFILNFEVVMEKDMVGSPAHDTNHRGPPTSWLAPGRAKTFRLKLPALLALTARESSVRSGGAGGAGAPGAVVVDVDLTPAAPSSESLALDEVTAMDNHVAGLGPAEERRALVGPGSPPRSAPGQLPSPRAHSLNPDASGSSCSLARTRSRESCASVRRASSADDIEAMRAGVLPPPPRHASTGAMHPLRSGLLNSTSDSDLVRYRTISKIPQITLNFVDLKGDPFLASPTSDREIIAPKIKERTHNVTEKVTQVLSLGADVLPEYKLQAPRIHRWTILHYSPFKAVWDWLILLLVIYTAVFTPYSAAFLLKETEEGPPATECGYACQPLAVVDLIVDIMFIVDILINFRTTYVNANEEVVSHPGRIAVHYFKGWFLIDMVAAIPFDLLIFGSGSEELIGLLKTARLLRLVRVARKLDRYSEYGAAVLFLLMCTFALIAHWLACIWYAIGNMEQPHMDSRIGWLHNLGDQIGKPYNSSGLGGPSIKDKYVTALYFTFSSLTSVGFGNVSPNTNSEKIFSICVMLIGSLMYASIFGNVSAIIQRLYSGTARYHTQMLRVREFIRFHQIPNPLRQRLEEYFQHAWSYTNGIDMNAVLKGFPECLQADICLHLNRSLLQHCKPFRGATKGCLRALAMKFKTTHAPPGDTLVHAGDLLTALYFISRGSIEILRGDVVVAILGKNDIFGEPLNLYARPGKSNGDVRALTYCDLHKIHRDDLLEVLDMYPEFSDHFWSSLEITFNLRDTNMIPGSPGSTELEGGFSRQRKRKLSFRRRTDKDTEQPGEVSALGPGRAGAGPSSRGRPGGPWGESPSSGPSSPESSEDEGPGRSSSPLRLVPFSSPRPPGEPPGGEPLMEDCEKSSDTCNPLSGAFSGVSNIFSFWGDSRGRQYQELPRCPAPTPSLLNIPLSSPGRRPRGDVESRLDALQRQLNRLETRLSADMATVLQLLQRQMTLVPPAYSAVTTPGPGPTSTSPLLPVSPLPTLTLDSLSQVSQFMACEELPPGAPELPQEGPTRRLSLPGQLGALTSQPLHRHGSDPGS

male ICR mice [3] = test: Functional observational battery; assay type: in vivo, mouse; conditions: i.v.; for FOB Home cage activity: doses with significant differences vs vehicle: CNS Activity domain, ↓ decrease vs vehicle, N = 6/dose; for FOB Gait: doses with significant differences vs vehicle / FOB Muscle tone: doses with significant differences vs vehicle / FOB Posture: doses with significant differences vs vehicle / FOB Forelimb placing: doses with significant differences vs vehicle: Muscle tone/Equilibrium domain; for FOB Approach response: doses with significant differences vs vehicle / FOB Startle response: doses with significant differences vs vehicle: Sensorimotor Reactivity domain
Procedure, shortened: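 Male ICR mice, each given one dose only, n=6 per dose; housed at 20–22°C on a 12-h light/dark cycle with food ad libitum. Approach and startle after observer interference were scored as categorical measures. Each compound's vehicle group was pooled into one vehicle group, and each dose was compared with it. Tests: Fisher's exact (categorical), Kruskal-Wallis (ordinal), one-way ANOVA (continuous).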

male ICR mice [4] = test: FOB, cannabinoid receptor antagonism of 3 mg/kg JWH-018 effects; assay type: in vivo, mouse
5-HT2B [5] = molecular target: T1, 5-HT2B; test: NIMH PDSP secondary binding assay, 5-HT2B
[6] = Urinary metabolite identification; assay type: in vivo, mouse; conditions: II = glucuronic acid conjugate; X = identified
5-HT6 = 5-HT6 (Homo sapiens, UniProt P50406); test: NIMH PDSP secondary binding assay, 5-HT6; conditions: read-out: 5-HT6 binding affinity Ki; mean of 3 replications
Chain of 5-HT6 (P50406 whole entry): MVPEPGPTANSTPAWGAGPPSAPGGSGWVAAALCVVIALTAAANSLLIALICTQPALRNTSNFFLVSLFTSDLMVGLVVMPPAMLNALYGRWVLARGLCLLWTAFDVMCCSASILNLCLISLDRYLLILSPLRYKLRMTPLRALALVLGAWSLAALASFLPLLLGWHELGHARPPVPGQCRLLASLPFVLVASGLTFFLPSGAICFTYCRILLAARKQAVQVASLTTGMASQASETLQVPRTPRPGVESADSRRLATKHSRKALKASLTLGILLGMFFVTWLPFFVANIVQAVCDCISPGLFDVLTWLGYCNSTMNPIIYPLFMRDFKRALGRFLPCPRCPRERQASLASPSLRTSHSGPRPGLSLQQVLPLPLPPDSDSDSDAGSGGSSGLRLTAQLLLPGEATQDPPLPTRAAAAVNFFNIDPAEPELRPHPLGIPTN

5-HT2C = molecular target: T2, 5-HT2C (Homo sapiens, UniProt P28335); test: NIMH PDSP secondary binding assay, 5-HT2C; conditions: read-out: 5-HT2C binding affinity Ki; mean of 3 replications
T2 sequence (P28335 33-458): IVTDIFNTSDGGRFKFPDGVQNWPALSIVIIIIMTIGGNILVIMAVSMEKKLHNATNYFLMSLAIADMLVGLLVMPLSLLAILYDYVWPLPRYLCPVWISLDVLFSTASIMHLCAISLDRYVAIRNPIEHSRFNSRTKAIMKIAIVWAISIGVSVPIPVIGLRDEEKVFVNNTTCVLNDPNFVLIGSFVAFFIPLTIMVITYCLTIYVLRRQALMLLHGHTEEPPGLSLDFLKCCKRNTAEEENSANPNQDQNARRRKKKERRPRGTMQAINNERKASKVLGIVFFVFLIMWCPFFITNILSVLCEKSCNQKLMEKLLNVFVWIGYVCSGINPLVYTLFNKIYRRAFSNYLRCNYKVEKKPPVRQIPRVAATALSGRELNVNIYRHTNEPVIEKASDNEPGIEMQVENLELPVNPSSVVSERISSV

GABA: PBR = GABA: PBR (Rattus norvegicus, UniProt P16257); test: NIMH PDSP secondary binding assay, PBR; set-up: species or system human
Chain of GABA: PBR (P16257 whole entry): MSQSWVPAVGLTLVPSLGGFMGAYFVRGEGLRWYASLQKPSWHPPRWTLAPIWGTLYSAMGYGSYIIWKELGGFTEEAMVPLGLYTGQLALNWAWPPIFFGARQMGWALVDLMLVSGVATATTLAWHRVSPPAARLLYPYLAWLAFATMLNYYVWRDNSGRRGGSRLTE

male C57/Bl6J mice [7] = test: Drug discrimination, mice trained to discriminate 5.6 mg/kg THC from vehicle; assay type: in vivo, mouse
[8] = inhibition of hERG channels, mean of 3 replicates
[9] = categorical, ---- no significant effect
[10] = read-out: 5-HT2B binding affinity Ki, mean of 3 replications
[11] = CNS Excitability domain, ↑ increase vs vehicle, ---- no significant effect
[12] = read-out: 5-HT2B Antagonism IC50, mean of 3 replicates
[13] = Autonomic Effects domain, categorical, ---- no significant effect
[14] = read-out: hERG Channels EC50, inhibition of hERG channels, mean of 3 replicates

Compound	hERG Channels Emax (hERG; [8])	FOB Home cage activity: doses with significant differences vs vehicle (male ICR mice [3])	FOB Gait: doses with significant differences vs vehicle (male ICR mice [3]; [9])	FOB Muscle tone: doses with significant differences vs vehicle (male ICR mice [3]; [9])	FOB Posture: doses with significant differences vs vehicle (male ICR mice [3]; [9])	FOB Approach response: doses with significant differences vs vehicle (male ICR mice [3]; [9])	FOB Startle response: doses with significant differences vs vehicle (male ICR mice [3]; [9])	Ki (5-HT2B [5]; [10])	FOB Tail elevation: doses with significant differences vs vehicle (male ICR mice [3]; [11])	Response rates compared to vehicle (male C57/Bl6J mice [1])	Substitution for the 0.3 mg/kg JWH-018 training dose (male C57/Bl6J mice [1])	5-HT2B Antagonism Emax (5-HT2B [2]; mean of 3 replicates)	IC50 (5-HT2B [2]; [12])	EC50 (hERG; [14])	FOB Tonus: doses with significant differences vs vehicle (male ICR mice [3]; [11])	FOB Forelimb placing: doses with significant differences vs vehicle (male ICR mice [3]; [9])	also measured
Cc1c(C(=O)NN2CCCCC2)nn(-c2ccc(Cl)cc2Cl)c1-c1ccc(Cl)cc1 [rimonabant]	–	–	–	–	–	–	–	–	–	–	–	–	–	–	–	–	Response rates in antagonism tests (male C57/Bl6J mice [1]; 3 mg/kg antagonist with vehicle or 0.3 mg/kg JWH-018): significantly decreased
CCCCCn1cc(C(=O)c2ccc(OC)c3ccccc23)c2ccccc21 [JWH-081]	lacked efficacy	↓ (0.1-1) mg/kg	(0.3-1) mg/kg	(0.3) mg/kg	(0.3-1) mg/kg	(1) mg/kg	(1) mg/kg	–	–	–	–	–	–	–	–	–	5-HT2B Antagonism IC50 (5-HT2B [2]; mean of 3 replicates): Not active; hERG Channels EC50 (hERG; [8]): Not active
SR144528 [reference compound]	–	–	–	–	–	–	–	–	–	–	–	–	–	–	–	–	FOB selected measures, antagonist 3 mg/kg i.p. plus vehicle (male ICR mice [4]; rimonabant/vehicle and SR144528/vehicle groups, all mice): Normal responses
CCCCCc1cc(O)c2c(c1)OC(C)(C)[C@@H]1CCC(C)=C[C@@H]21 [THC, Δ^9-tetrahydrocannabinol, reference compound]	–	↓ (0.3-10) mg/kg	–	–	(3-10) mg/kg	–	–	0.765 µM	↑ (3) mg/kg	significantly decreased response rates	fully and dose-dependently substituted	–	–	–	–	–	Fold less potent than JWH-018 in JWH-018 discrimination (male C57/Bl6J mice [1]): ~10 fold; ED50 for substitution for the 0.3 mg/kg JWH-018 training dose (male C57/Bl6J mice [1]): 4.08 µmol/kg
CCCCCn1cc(C(=O)c2ccc(CC)c3ccccc23)c2ccccc21 [JWH-210]	lacked efficacy	↓ (0.1-3) mg/kg	(0.1-3) mg/kg	(0.3-3) mg/kg	(0.1-3) mg/kg	–	(0.3-3) mg/kg	–	–	–	–	100%	2870 µM	–	–	–	hERG Channels EC50 (hERG; [8]): Not active; FOB Exophthalmus: doses with significant differences vs vehicle (male ICR mice [3]; [13]): (0.3) mg/kg; Monohydroxylation metabolite in urine, phase II [6]: no monohydroxyl glucuronide was observed
O=C(c1cccc2ccccc12)c1cn(CCCCCF)c2ccccc12 [AM-2201]	70%	↓ (0.03-1) mg/kg	–	(0.1-1) mg/kg	(0.03-1) mg/kg	(0.1-1) mg/kg	–	0.192 µM	–	–	–	100%	23.9 µM	3.35 µM	↑ (0.3-1) mg/kg	–	Ki (5-HT6): 0.693 µM
CCCCCn1cc(C(=O)Cc2ccccc2)c2ccccc21 [JWH-167]	81%	↓ (3-30) mg/kg	(3-30) mg/kg	(3-30) mg/kg	(1-30) mg/kg	(3-30) mg/kg	(3-30) mg/kg	1.25 µM	–	–	–	100%	47.7 µM	13.8 µM	↑ (10) mg/kg	(10-30) mg/kg	Ki (5-HT2C): 4.82 µM; FOB Exophthalmus: doses with significant differences vs vehicle (male ICR mice [3]; [13]): (1) mg/kg; FOB Piloerection: doses with significant differences vs vehicle (male ICR mice [3]; [13]): (10-30) mg/kg
CCCCn1cc(C(=O)c2cccc3ccccc23)c2ccccc21 [JWH-073]	59%	↓ (0.3-3) mg/kg	(0.3-3) mg/kg	(1-3) mg/kg	(1-3) mg/kg	(1-3) mg/kg	(3) mg/kg	0.184 µM	↑ (1) mg/kg	significant decreases were not observed	fully and dose-dependently substituted	100%	19.3 µM	9.71 µM	–	(0.3) mg/kg	Fold less potent than JWH-018 in JWH-018 discrimination (male C57/Bl6J mice [1]): about 5 fold; ED50 for substitution for the 0.3 mg/kg JWH-018 training dose (male C57/Bl6J mice [1]): 2.11 µmol/kg
CCCCCn1cc(C(=O)c2cccc3ccccc23)c2ccccc21 [JWH-018, 1-pentyl-3-(1-naphthoyl)indole]	Full efficacy	↓ (0.1-3) mg/kg	(0.1-3) mg/kg	(0.1-3) mg/kg	(0.1-3) mg/kg	(0.3-3) mg/kg	(3) mg/kg	–	↑ (1) mg/kg	significantly decreased response rates	fully and dose-dependently substituted	–	–	–	↑ (1) mg/kg	(3) mg/kg	Ki (5-HT2B [5]): 0.316 µM; Ki (GABA: PBR): 0.673 µM; IC50 (5-HT2B [2]): 33.2 µM; Emax (5-HT2B [2]; read-out: 5-HT2B Antagonism Emax): 100%; EC50 (hERG): 236 µM; Emax (hERG; human, stably transfected cell line expressing hERG channels): 100%; FOB Clonus: doses with significant differences vs vehicle (male ICR mice [3]; [11]): ↑ (0.3) mg/kg; Muscle tone in FOB antagonism study (male ICR mice [4]; 3 mg/kg JWH-018 i.v. alone, or co-administration of 3 mg/kg rimonabant i.p.): Hypertonia; Responding on the JWH-018-associated lever at the training dose (male C57/Bl6J mice [1]; 0.3 mg/kg JWH-018): > 85%
CN1CCN2c3ccccc3Cc3ccccc3C2C1 (centres unmarked) [mianserin]	–	–	–	–	–	–	–	–	–	–	failed to substitute for or antagonize	–	–	–	–	–	Responding on the JWH-018 lever, 3 mg/kg mianserin co-administered with 0.3 mg/kg JWH-018 (male C57/Bl6J mice [1]; compared to 0.3 mg/kg JWH-018 alone): significantly decreased; Responding on the JWH-018 lever, 3 mg/kg mianserin (plus vehicle) (male C57/Bl6J mice [1]; compared to vehicle alone): significantly increased; Substitution of the JWH-018 training dose (0.3 mg/kg), mianserin at doses up 1 mg/kg (male C57/Bl6J mice [1]; mianserin plus 0.3 mg/kg JWH-018): not altered; Overall response rate, mianserin 1 and 3 mg/kg administered with JWH-018 (male C57/Bl6J mice [1]; mouse, in vivo): significantly suppressed; Percentage of THC-lever responding, mianserin 0.1, 0.3, and 3 mg/kg (male C57/Bl6J mice [7]; co-administered with either vehicle or 5.6 mg/kg THC): did not alter this pattern; Percentage of THC-lever responding, 1 mg/kg mianserin plus 5.6 mg/kg THC (male C57/Bl6J mice [7]; compared to 5.6 mg/kg THC alone): significantly lower; Substitution for THC in mice trained to discriminate THC (male C57/Bl6J mice [7]; mianserin tested alone, i.p.): did not substitute; Overall responding on both levers (response rate), 3 mg/kg mianserin (male C57/Bl6J mice [7]; with vehicle or THC): significantly suppressed
